For data set [1], the target named is Human immunodeficiency virus type 1 protease (Human immunodeficiency virus 1, UniProt Q72874). Kind of data set: Inhibition of recombinant HIV-1 protease (NY-5).
Data set [2] deals with Human immunodeficiency virus type 1 protease (Human immunodeficiency virus 1) (UniProt Q72874). Kind of data set: Inhibition of recombinant HIV-1 protease (NY-5) using 50 nM.
For data set [3] the target is unchanged. Description: Inhibition of recombinant HIV-1 protease (NY-5) using 5 uM.
The target is the same in data set [4]. Kind of data set: Inhibition of recombinant HIV-1 protease (NY-5) using 50 nM. Put shortly: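 Recombinant HIV-1 protease (NY5 sequence) was expressed in E. coli and purified. It was preincubated with inhibitor in DMSO for 5 min at 37 °C in MES–NaOH pH 6.0 with DTT and EDTA. Substrate H-SQNYPIV-OH was then added for 60 min at 37 °C, and the reaction was stopped with TFA. The PIV product was measured by reverse-phase HPLC at 215 nm against a synthetic standard.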

Data set [5] can be described thus: Bioavailability in rat after i.d. administration. Type of data set: ADME, organism-based. To be noted: in vivo. A digest of the protocol:
(§1)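 Three male Sprague–Dawley rats (300–400 g) per compound were anesthetized and dosed at 10 mg/kg in 50% PEG. Dosing was iv via the femoral vein or id by tube into the duodenum. Plasma was extracted with internal standard and analyzed by C18 HPLC with UV at 210 nm. Analysis was noncompartmental; F was calculated from id vs iv AUC. Values are mean ± SEM.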

Data set [6] can be described thus: Plasma half life was determined in rats after intravenous administration of the drug. Format: ADME, organism-based. Particulars: rat. Put shortly:
as §1

Data set [7] in a line: Time of maximum plasma concentration (Tmax) was determined in rats after intraduodenal administration of the drug. Format: ADME, organism-based. Particulars: rat. Put shortly:
as §1

Data set [8] is described as follows: Maximum plasma concentration (Cmax) was determined in rats after intraduodenal administration of the drug. Format: ADME, organism-based. More on the design: route intraduodenal. Particulars: rat. A digest of the protocol:
as §1

Another data set deals with CEM-SS. Description: Antiviral activity was determined based on inhibition of HIV-1 IIIB induced cytopathic effects in CEM-SS cells in vitro using tetrazolium reagent. Format: functional, cell-based. To be noted: Homo sapiens. A digest of the protocol:
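CEM-SS cells (2.5 × 10^4 cells/mL) were cultured with HIV-1 IIIB and compound in RPMI-1640 with 10% FCS and gentamicin for 6 days at 37 °C in 5% CO2. The virus titer was set to kill all cells by day 6. Cytopathic effect was read by XTT staining, and IC50 was taken as the mean of duplicates.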

The nature of data set [9]: Toxic concentration was determined for CEM-SS cells. Format: toxicity, cell-based. Particulars: human, read-out: TC50 (the source's name). A digest of the protocol:
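CEM-SS cells (2.5 × 10^4 cells/mL) were exposed to compound in RPMI-1640 with 10% FCS and gentamicin for 6 days at 37 °C in 5% CO2. Viability was read by XTT staining, and TC50 was taken as the mean of duplicates.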

As usually defined, the Ki is the dissociation constant of the complex between target and ligand, obtained from inhibition or displacement. Usually inhibition stands for the share of the control response that was lost under treatment. With `Cc1c(O)cccc1C(=O)N[C@@H](Cc1ccccc1)[C@H](O)C(=O)N1CSC[C@H]1C(=O)NCc1ccccc1`, the inhibition constant (Ki) in data set [1] was 59 nM. In data set [2], the inhibition stood at 43%.
For the compound `Cc1ccc(OCC(=O)N[C@@H](Cc2ccccc2)[C@H](O)C(=O)N2CSC[C@H]2C(=O)NC(C)(C)C)cc1`, the inhibition in [3] was determined as 44%.
Turning to `Cc1cccc(C)c1CNC(=O)[C@@H]1CSCN1C(=O)[C@@H](O)[C@H](Cc1ccccc1)NC(=O)c1cccc(O)c1C`, in [4], the inhibition turned out to be 75%. In data set [1], the Ki was 4.8 nM.
Take `CCc1cccc(CC)c1OCC(=O)N[C@@H](Cc1ccccc1)[C@H](O)C(=O)N1CSC[C@H]1C(=O)NC(C)(C)C`: the inhibition in [3] was 62%.
In the case of `CCCc1c(O)cccc1C(=O)N[C@@H](Cc1ccccc1)[C@H](O)C(=O)N1CSC[C@H]1C(=O)NC(C)(C)C`, the inhibition in [3] was 92%; in data set [4], 17%.
A word on the bioavailability: it is the share of a dose that reaches the circulation, judged against a reference dose that is usually intravenous. As usually defined, the half-life is the time in which the quantity being followed falls by half. Higher therefore signals slow decline. As a reminder, the Tmax is the time at which the peak concentration occurs. By Cmax is commonly meant the highest concentration seen after dosing. Regarding `CCc1c(O)cccc1C(=O)N[C@@H](Cc1ccccc1)[C@H](O)C(=O)N1CSC[C@H]1C(=O)NC(C)(C)C`, in [5], the bioavailability came to 36.2%. In [6], this compound yielded a half-life of 74 min. In addition, the Tmax in data set [7] is 30 min. In addition, the results for the inhibition in data set [3] and in data set [4] were 98% and 46%, respectively. Besides, the inhibition constant (Ki) in data set [1] worked out at 22.2 nM. This compound gave a Cmax in data set [8] of 1730 nM.
One may read the IC50 as the concentration that inhibits the measured activity by half. On to `CS[C@H](NC(=O)COc1cccc2cnccc12)C(=O)N[C@@H](Cc1ccccc1)[C@H](O)C(=O)N1CSC(C)(C)[C@H]1C(=O)NC(C)(C)C`, for which the IC50 in the data set with CEM-SS came out at 6 nM. Further, the CC50 in data set [9] is above 20000 nM. In addition, the Ki in data set [1] worked out at 0.088 nM.
For `Cc1c(O)cccc1C(=O)N[C@@H](Cc1ccccc1)[C@H](O)C(=O)N1CSC[C@H]1C(=O)NC(C)(C)C`, the bioavailability in data set [5] was found to be 33.9%. For the same compound, the half-life in data set [6] amounted to 59 min. In addition, the Tmax in data set [7] is 30 min. The compound further displayed an IC50 with CEM-SS above 200 nM. In addition, in [9], the CC50 is above 20000 nM. The inhibition in data set [3] is 97%; in data set [4], 36%. In addition, in data set [1], the Ki was determined as 24.9 nM. The Cmax in data set [8] stood at 2910 nM.
As for `Cc1ccc(CNC(=O)[C@@H]2CSCN2C(=O)[C@@H](O)[C@H](Cc2ccccc2)NC(=O)c2cccc(O)c2C)cc1`, the inhibition in [4] turned out to be 13%.
In the case of `CCc1c(O)cccc1C(=O)N[C@@H](Cc1ccccc1)[C@H](O)C(=O)N1CSC(C)(C)[C@H]1C(=O)NC(C)(C)C`, the bioavailability in data set [5] came out at 37%. Further, the half-life in [6] stood at 84 min. Also, in data set [7], the Tmax is 30 min. Also, the IC50 in the data set on CEM-SS amounted to 92 nM. In addition, the CC50 in [9] is above 20000 nM. For the same compound, the values for the inhibition in data set [3] and in data set [4] were 99% and 84%, respectively. Moreover, in data set [1], the Ki amounted to 2.24 nM. The compound also had a maximum concentration (Cmax) in [8] of 1160 nM.
Consider `CCc1cccc(C)c1OCC(=O)N[C@@H](Cc1ccccc1)[C@H](O)C(=O)N1CSC[C@H]1C(=O)NC(C)(C)C`, for which the inhibition in data set [3] was 94%; in [4] it was 32%.
Turning to `Cc1c(O)cccc1C(=O)N[C@@H](Cc1ccccc1)[C@H](O)C(=O)N1CSC(C)(C)[C@H]1C(=O)NCc1ccccc1C(F)(F)F`, the inhibition in data set [4] amounted to 88%.
Regarding `Cc1cccc(OCC(=O)N[C@@H](Cc2ccccc2)[C@H](O)C(=O)N2CSC[C@H]2C(=O)NC(C)(C)C)c1`, the inhibition in [3] is 38%.
Same read-out and setting: with `CC(C)(C)NC(=O)[C@@H]1CSCN1C(=O)[C@@H](O)[C@H](Cc1ccccc1)NC(=O)c1cccc(O)c1` the figure was 76%.
With `Cc1cccc(CNC(=O)[C@@H]2CSCN2C(=O)[C@@H](O)[C@H](Cc2ccccc2)NC(=O)c2cccc(O)c2C)c1`, the inhibition in data set [4] was found to be 18%.
The compound `Cc1c(O)cccc1C(=O)N[C@@H](Cc1ccccc1)[C@H](O)C(=O)N1CSC(C)(C)[C@H]1C(=O)NC(C)(C)C` gave a bioavailability in [5] of 39.4%. In [6], this compound returned a half-life of 83 min. The Tmax in data set [7] was 30 min. Moreover, the half-maximal inhibitory concentration (IC50) with CEM-SS was 19 nM. In addition, the CC50 in data set [9] was above 20000 nM. Moreover, the inhibition in [3] is 99%; in [4] it was 88%. Further, the Ki in data set [1] was 5.14 nM. This compound returned a Cmax in data set [8] of 2600 nM.
As to `Cc1ccccc1C(=O)N[C@@H](Cc1ccccc1)[C@H](O)C(=O)N1CSC[C@H]1C(=O)NC(C)(C)C`, in [3], the inhibition stood at 75%.
Still for that read-out and setting: the result for `Cc1c(N)cccc1C(=O)N[C@@H](Cc1ccccc1)[C@H](O)C(=O)N1CSC[C@H]1C(=O)NC(C)(C)C` reads 81%.
On to `Cc1cccc(C)c1OCC(=O)N[C@@H](Cc1ccccc1)[C@H](O)C(=O)N1CSC(C)(C)[C@H]1C(=O)NC(C)(C)C`, for which the IC50 in the data set on CEM-SS is above 200 nM. For the same compound, in [9], the CC50 is above 20000 nM. Besides, the inhibition in data set [3] was 97%; in data set [4] it was 35%. Further, the Ki in data set [1] amounted to 1.4 nM.
Consider `CCCc1cccc(C)c1OCC(=O)N[C@@H](Cc1ccccc1)[C@H](O)C(=O)N1CSC[C@H]1C(=O)NC(C)(C)C`, for which the inhibition in data set [3] amounted to 97%; in [4], 35%.
On to `Cc1c(O)cccc1C(=O)N[C@@H](Cc1ccccc1)[C@H](O)C(=O)N1CSC(C)(C)[C@H]1C(=O)NCc1ccccc1Cl`, for which inhibition with CEM-SS was half-maximal at 34 nM (IC50). The CC50 in data set [9] is above 20000 nM. Further, the inhibition in data set [4] was 95%. For the same compound, in data set [1], the inhibition constant (Ki) worked out at 0.29 nM.
The compound `CCc1c(O)cccc1C(=O)N[C@@H](Cc1ccccc1)[C@H](O)C(=O)N1CSC(C)(C)[C@H]1C(=O)NCc1ccccc1C` yielded a bioavailability in data set [5] of 10%. The same compound gave a half-life in data set [6] of 126 min. Further, the Tmax in data set [7] was 10 min. It took 11 nM to reach half-maximal inhibition in the data set on CEM-SS (IC50). Also, in data set [9], the CC50 was above 20000 nM. In [4], the inhibition stood at 97%. Further, the Ki in data set [1] came out at 0.19 nM. Further, in [8], the Cmax stood at 230 nM.
`Cc1ccccc1CNC(=O)[C@@H]1CSCN1C(=O)[C@@H](O)[C@H](Cc1ccccc1)NC(=O)c1cccc(O)c1C`: the bioavailability in [5] was determined as 32.3%. In addition, the half-life in data set [6] was 41 min. The Tmax in [7] was 30 min. The IC50 in the data set on CEM-SS is above 200 nM. The CC50 in data set [9] was above 20000 nM. The Ki in data set [1] came to 8.9 nM. Further, the peak level in data set [8] (Cmax) was 770 nM.
`Cc1cccc(C)c1OCC(=O)N[C@@H](Cc1ccccc1)[C@H](O)C(=O)N1CSC[C@H]1C(=O)NC(C)(C)C` came in with an IC50 in the data set with CEM-SS above 200 nM. In addition, in [9], the CC50 was above 20000 nM. Moreover, the inhibition came out at 95% in [3] and 56% in data set [4]. Besides, in data set [1], the inhibition constant Ki is 21.7 nM.
In the case of `CS[C@H](NC(=O)COc1cccc2cnccc12)C(=O)N[C@@H](Cc1ccccc1)[C@H](O)C(=O)N1CSC[C@H]1C(=O)NC(C)(C)C`, the IC50 with CEM-SS stood at 34 nM. Further, the CC50 in data set [9] was above 20000 nM. Moreover, in [1], the Ki came to 0.74 nM.
In the case of `CC(C)(C)NC(=O)[C@@H]1CSCN1C(=O)[C@@H](O)[C@H](Cc1ccccc1)NC(=O)COc1ccccc1`, the inhibition in data set [3] amounted to 48%.
Regarding `CC(C)(C)NC(=O)[C@@H]1CSCN1C(=O)[C@@H](O)[C@H](Cc1ccccc1)NC(=O)c1ccccc1`, the inhibition in data set [3] was found to be 52%.
With `Cc1ccccc1OCC(=O)N[C@@H](Cc1ccccc1)[C@H](O)C(=O)N1CSC[C@H]1C(=O)NC(C)(C)C`, the inhibition in data set [3] was 82%.
